Published values of several laboratories.
SIRT6: NAD-dependent protein deacylase sirtuin-6 (SIRT6, Homo sapiens, UniProt Q8N6T7)
Plasmepsin II: Plasmepsin II (Plasmodium falciparum, UniProt P46925)
PDK4: [Pyruvate dehydrogenase (acetyl-transferring)] kinase isozyme 4, mitochondrial (PDK4, Homo sapiens, UniProt Q16654)
Adra1a: Alpha-1A adrenergic receptor (Adra1a, Rattus norvegicus, UniProt P43140)
HTR6: 5-hydroxytryptamine receptor 6 (HTR6, Homo sapiens, UniProt P50406)
HTR7: 5-hydroxytryptamine receptor 7 (HTR7, Homo sapiens, UniProt P34969)

SMILES | target | assay | test system | setting | inhibition
NC(=O)c1ccc(C(=O)NOCc2ccc(Sc3cc(Cl)cc(Cl)c3)c(C(F)(F)F)c2)cc1 | SIRT6 | enzyme activity, inhibitor, fluorescence |  | 100 µM | 100%
O=[N+]([O-])c1ccc(N2CCCN(CCC(O)c3csc4ccc(F)cc34)CC2)c(C(F)(F)F)c1 (stereo not shown) | Plasmepsin II | enzyme activity, inhibitor |  | 5 µM | 8%
NC(=O)c1ccc(C(=O)NOCc2cccc3ccccc23)cc1 | SIRT6 | enzyme activity, inhibitor, fluorescence |  | 100 µM | 92.2%
Cc1cnc(C(=O)NCCNC(=O)Cn2[nH]c(=O)c3ccccc3c2=O)cn1 | Poly [ADP-ribose] polymerase 2 (PARP2, Homo sapiens, UniProt Q9UGN5) | enzyme activity, inhibitor |  | 0.5 µM | ~50%
CC/C(=N\NC(=O)NCc1cccc(O)c1)c1ccc(O)c(C)c1O | PDK4 | enzyme activity, inhibitor |  | 0.1 µM | -2.1%
Ic1cccc2cnccc12 | Adra1a | ligand displacement, radioligand |  | 10 µM | 9%
O=C(NO)c1ccc(C(=O)NOCc2ccc(C(F)(F)F)cc2)cc1 | SIRT6 | enzyme activity, inhibitor, fluorescence |  | 100 µM | 93.3%
C=CCC1(/C=C(\C)C=C)SC(=O)C(CC)=C1O (racemic) | Nicotinamide N-methyltransferase (NNMT, Homo sapiens, UniProt P40261) | enzyme activity, inhibitor |  | 10 µM | ~35%
CCCNc1nc2ccccc2n1Cc1ccc(Cl)cc1 | HTR6 | ligand displacement |  | 10 µM | 36.6%
Cc1ccc(CNC(=O)[C@H](CCc2ccccc2)NC(=O)[C@H](CCc2ccccc2)NC(=O)[C@H](CCc2ccccc2)NC(=O)c2cnc(C)cn2)cc1 | Cathepsin B (CTSB, Homo sapiens, UniProt P07858) | enzyme activity, inhibitor |  | 100 µM | -15%
CN1CC(Oc2cnc(C#N)cc2-c2ccn3nc(NC(=O)C4CC4)cc3c2)C1 | PDK4 | enzyme activity, inhibitor |  | 1 µM | 2%
O=C(Nc1ccc(S(=O)(=O)N2CCC(Cl)CC2)cc1)c1ccc([N+](=O)[O-])o1 | Adra1a | ligand displacement, radioligand |  | 10 µM | 19%
O=[N+]([O-])c1ccc(N2CCC(NCCC(O)c3ccc(F)c4ccccc34)CC2)c(C(F)(F)F)c1 (stereo not shown) | Plasmepsin II | enzyme activity, inhibitor |  | 5 µM | 9%
CN(C)C1CCN(CC#Cc2nn(C3CCCC3)c3nc(NCc4ccccc4)ncc23)C1 (stereo not shown) | Mitogen-activated protein kinase 13 (MAPK13, Homo sapiens, UniProt O15264) | enzyme activity, inhibitor, FRET |  | 0.1 µM | 1%
C1=CSC(=C2SC=CS2)S1 | Ubiquitin carboxyl-terminal hydrolase 14 (USP14, Homo sapiens, UniProt P54578) | enzyme activity, inhibitor |  | 17 µM | 54%
NCc1cccc(C(=O)NOCc2ccc(C(F)(F)F)cc2)c1 | SIRT6 | enzyme activity, inhibitor, fluorescence |  | 100 µM | 72.2%

SMILES | target | assay | test system | setting | inhibition
CCN(CC)CCNC(=O)C1CCN(c2ccc3nnc(-c4cccc(C)c4)n3n2)CC1 | Sodium channel protein type 5 subunit alpha (SCN5A, Homo sapiens, UniProt Q14524) | ion current, inhibitor, patch clamp | CHO | 10 µM | 9.9%
COc1ccccc1CONC(=O)c1ccc(C(N)=O)cc1 | SIRT6 | enzyme activity, inhibitor, fluorescence |  | 100 µM | 60.5%
Nc1ccc(-c2ccncc2)cc1NC(=O)N1CCCC1 | HTR6 | ligand displacement, radioligand |  | 10 µM | 16%
NC(=S)c1ccc(C(=O)NOCc2ccc(C(F)(F)F)cc2)cc1 | SIRT6 | enzyme activity, inhibitor, fluorescence |  | 100 µM | 89.2%
CN(Cc1ccc(NC(=O)C2=Cc3cc(-c4ccc(OCCCF)cc4)ccc3CCC2)cc1)C1CCOCC1 | C-C chemokine receptor type 2 (CCR2, Homo sapiens, UniProt P41597) | ligand displacement, radioligand |  | 1 µM, cell membranes | 48%
COC(=O)c1ccc(C(=O)NOCc2ccccc2)cc1 | SIRT6 | enzyme activity, inhibitor, fluorescence |  | 100 µM | 52.2%
COc1cc2c3c(c1OCc1ccc(Br)cc1)-c1cc4c(cc1CC3N(C)CC2c1ccccc1)OCO4 (stereo not shown) | HTR7 | ligand displacement, radioligand |  | 10 µM | -22.6%
COc1cccc(Sc2ccc(CONC(=O)c3ccc(C(N)=O)cc3)cc2C(F)(F)F)c1 | SIRT6 | enzyme activity, inhibitor, fluorescence |  | 100 µM | 100%
C/C(=C\C(=O)OCCCCCCCCC(=O)O)C[C@@H]1OC[C@H](C[C@@H]2O[C@H]2[C@@H](C)[C@H](C)O)[C@@H](O)[C@H]1O | C-C chemokine receptor type 5 (CCR5, Homo sapiens, UniProt P51681) | calcium signal, antagonist | U87/CD4/CCR5 | 100 µM | 96%
O=C(c1ccc(Cl)cc1)N(Cc1ccccc1)C1CCCCC1 | HTR7 | ligand displacement, radioligand |  | 10 µM | 19.2%
CC1=NN(c2ccccc2)CC1 | NADPH oxidase 4 (NOX4, Homo sapiens, UniProt Q9NPH5) | enzyme activity, inhibitor, fluorescence |  | 100 µM, cell membranes | > 40%
O=C(c1ccc(F)cc1)N(Cc1ccccc1)C1CCCCC1 | Adra1a | cell-free assay |  | 10 µM | -1%
CCCCCCCCCCCCNC(=S)NCCCC[C@H](NS(C)(=O)=O)C(=O)N[C@@H](C)C(=O)N[C@@H](CCCNC(=N)N)C(N)=O | SIRT6 | enzyme activity, inhibitor |  | 10 µM | 30%
O=[N+]([O-])c1ccc(N2CCC(NCCC(O)c3csc4ccc(F)cc34)CC2)c(C(F)(F)F)c1 (stereo not shown) | Plasmepsin II | enzyme activity, inhibitor |  | 5 µM | 0%
CCN(Cc1ccccc1C(F)(F)F)C(=O)C1CCN(S(=O)(=O)c2ccc3[nH]ncc3c2)CC1 | Adra1a | ligand displacement, radioligand |  | 10 µM | 12%
